Consider 22 compounds from ChEMBL document CHEMBL1138033, “S-alkylated homocysteine derivatives: new inhibitors of human betaine-homocysteine S-methyltransferase” (J Med Chem, 2006).

Assay [1] has as its target T1, Betaine--homocysteine S-methyltransferase 1 (Homo sapiens) (UniProt Q93088).
T1 sequence (whole entry): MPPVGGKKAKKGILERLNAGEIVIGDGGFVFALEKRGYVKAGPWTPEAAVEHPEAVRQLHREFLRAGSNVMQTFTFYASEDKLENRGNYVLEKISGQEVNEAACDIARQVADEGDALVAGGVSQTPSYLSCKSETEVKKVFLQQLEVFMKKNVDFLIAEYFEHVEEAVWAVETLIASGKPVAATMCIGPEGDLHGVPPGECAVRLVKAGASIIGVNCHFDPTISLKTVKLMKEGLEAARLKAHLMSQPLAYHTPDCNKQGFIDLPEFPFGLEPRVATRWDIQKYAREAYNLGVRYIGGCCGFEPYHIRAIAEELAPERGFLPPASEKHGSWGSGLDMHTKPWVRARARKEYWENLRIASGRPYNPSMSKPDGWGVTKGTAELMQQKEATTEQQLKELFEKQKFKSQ
Put plainly: Inhibition of human BHMT at 20 uM. A digest of the protocol: (§1)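 Recombinant human BHMT (0.2 µM) premixed with inhibitor, then 100 µM D,L-homocysteine and 250 µM N-methyl-¹⁴C-betaine (0.05 µCi) added; 50 mM K-phosphate pH 7.5, 10 mM β-mercaptoethanol, 37°C for 30 min. Radiolabel incorporation read against enzyme-free blanks; triplicates, percent relative to no-inhibitor control.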

In assay [2] the target is T1, Betaine--homocysteine S-methyltransferase 1 (Homo sapiens). Put plainly: Inhibition of human BHMT at 1 uM. A digest of the protocol: as §1
Assay [3] deals with T2, Betaine--homocysteine S-methyltransferase 1 (Homo sapiens, UniProt Q93088).
T2 sequence (Q93088 whole entry): T1 sequence (whole entry)
Kind of assay: Inhibition of human BHMT. A digest of the protocol:
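Recombinant human BHMT (0.2 µM) mixed with inhibitor at ten concentrations, then 1 mM D,L-homocysteine and 2 mM betaine (¹⁴C-methyl labelled, 0.15 µCi) added in 50 mM K-phosphate pH 7.5 with 10 mM β-mercaptoethanol; 30 min at 37°C. Enzyme-free blanks subtracted. IC50 by nonlinear regression; points in duplicate, three independent assays.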

As for `NC(CCSCc1ccc(CC(=O)O)cc1)C(=O)O` (racemic), in assay [1], the inhibition (commonly the share of the control response that was lost under treatment) came to 10.1%.
On the same count and under the same terms, as for `NC(CCSCC(=O)NCP(=O)(O)O)C(=O)O` (racemic), the figure is 8.8%.
As to `NC(CCSc1ccc(C(=O)O)cc1)C(=O)O` (racemic), the inhibition in assay [1] was 98.6%; in assay [2], 84.8%. In assay [3], the IC50 (in general, the midpoint of a concentration-inhibition curve) stood at 7 µM.
`NC(CCSSCCC(N)C(=O)O)C(=O)O` (stereo not given): in assay [1], the inhibition turned out to be 0%.
Regarding `C=CCSCCC(N)C(=O)O` (racemic), in assay [1], the inhibition stood at 0%.
The same measure, in the same setting: as for `NC(CCSCCCC(=O)O)C(=O)O` (racemic), the figure is 20.1%.
Regarding `NC(CCSCCCCC(=O)O)C(=O)O` (racemic), the inhibition in assay [1] stood at 100%; in assay [2] it was 98.3%.
In turn, `N[C@@H](CSCCCCC(=O)O)C(=O)O` showed an inhibition in assay [1] of 0%.
Same read-out and setting: the same measure for `NC(CCS(=O)(=O)CCCCC(=O)O)C(=O)O` (racemic): 28.8%; for `NC(CCSCC(N)C(=O)O)C(=O)O` (stereo not given): 18.8%.
Regarding `NC(CCSCCSCC(=O)O)C(=O)O` (racemic), the inhibition in assay [1] amounted to 100%; in assay [2], 96.8%. The compound also gave an IC50 in assay [3] of 0.096 µM.
In turn, `NC(CCSc1cccc(C(=O)O)c1)C(=O)O` (racemic) registered an inhibition in assay [1] of 12.8%.
Still for that read-out and setting: the same measure for `NC(CC[S+]([O-])CC(N)C(=O)O)C(=O)O` (stereo not given): 9.5%; for `CSCSCCC(N)C(=O)O` (racemic): 20.5%.
On to `NC(CCSCCCCCC(=O)O)C(=O)O` (racemic), for which the inhibition in assay [1] is 100%; in assay [2] it was 99.9%. Also, half-maximal inhibition in assay [3] (IC50) was put at 0.2 µM.
The compound `COC(=O)C(N)CCSCC(=O)NCP(=O)(O)O` (racemic) came in with an inhibition in assay [1] of 0%.
Regarding `NC(CCSSCCC(=O)O)C(=O)O` (racemic), the figures for the inhibition in assay [1] and in assay [2] were 30% and 0%, respectively.
`NC(CCSc1ccccc1C(=O)O)C(=O)O` (racemic) displayed an inhibition in assay [1] of 42.5%.
Regarding `NC(CC[S+]([O-])CCCCC(=O)O)C(=O)O` (racemic), the inhibition in assay [1] was 97.3%; in assay [2], 67.8%. For the same compound, in assay [3], 5 µM corresponded to half-maximal inhibition (IC50).
For `NC(CCSCC[S+]([O-])CC(=O)O)C(=O)O` (racemic), the inhibition came to 89.8% in assay [1] and 55.3% in assay [2].
On to `NC(CCSCCOCP(=O)(O)O)C(=O)O` (racemic), for which, in assay [1], the inhibition was found to be 25.5%.
For `NC(CCSCCCCP(=O)(O)O)C(=O)O` (racemic), the inhibition amounted to 97.8% in assay [1] and 74% in assay [2]. For the same compound, the half-maximal inhibitory concentration (IC50) in assay [3] stood at 5.7 µM.
